# Screens (PubChem)
# An excerpt weighted towards active compounds, which were near 0.77% of everything screened.
# hIAP act = human IAP activation. activation factor at 10 µM. 330,000 tested, 0.16% active. AID 2524. purified human IAP, CDP-Star luminescence, 30 min; active compounds read high; 1 = vehicle-only enzyme, 0 = enzyme-free background;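 active means activation factor of the enzyme at least 2-fold when tested at 20 µM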
# Target sequence (P09923 whole entry, looked up): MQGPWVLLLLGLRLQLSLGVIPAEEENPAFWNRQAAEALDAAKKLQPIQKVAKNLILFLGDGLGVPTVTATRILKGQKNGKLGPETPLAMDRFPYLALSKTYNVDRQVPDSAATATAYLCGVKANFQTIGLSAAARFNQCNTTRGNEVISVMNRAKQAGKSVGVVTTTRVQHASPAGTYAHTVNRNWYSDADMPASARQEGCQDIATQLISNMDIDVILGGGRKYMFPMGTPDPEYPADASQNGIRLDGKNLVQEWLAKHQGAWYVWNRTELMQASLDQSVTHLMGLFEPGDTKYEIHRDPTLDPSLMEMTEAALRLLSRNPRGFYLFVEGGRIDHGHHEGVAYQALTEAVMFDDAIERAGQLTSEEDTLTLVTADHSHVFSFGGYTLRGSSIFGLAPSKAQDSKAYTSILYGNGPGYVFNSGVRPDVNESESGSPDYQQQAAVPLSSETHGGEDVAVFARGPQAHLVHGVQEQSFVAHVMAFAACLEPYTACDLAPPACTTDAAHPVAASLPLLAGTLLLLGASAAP
# bIAP activator = increases bovine intestinal alkaline phosphatase activity; purified bovine IAP, CDP-star luminescence, 30 min; active compounds read high; fold of DMSO-control signal, blank-subtracted; activation factor at 20 µM; 200,000 tested, 0.17% active; AID 1016;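 active means activation factor of 2 or more at 20 µM, a signal rise over negative controls twice the positive control's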
# mIAP block = blocks mouse intestinal alkaline phosphatase; purified mouse IAP, CDP-Star luminescence, 30 min; inhibition, % at 10 µM; 330,000 tested, 0.2% active; AID 2806;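 active means inhibition of at least 40% at 10 µM in the primary screen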;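 further: plate controls were DMSO with enzyme for no effect and no enzyme wells for full effect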
# hIAP inh = human IAP inhibition | AID 2544 | 330,000 tested, 0.12% active | inhibition, % at 10 µM | P09923 | purified IAP, CDP-Star luminescence, 30 min;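 active means inhibition reaching a set limit with compound at 10 µM in the primary screen, cut at about 35% in these data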;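 further: plate controls were DMSO wells with enzyme for no effect and no-enzyme buffer wells for full effect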
# bIAP inhibitor = blocks bovine intestinal alkaline phosphatase activity; AID 1019; inhibition, % at 20 µM; 190,000 tested, under 10 active; purified bovine IAP, CDP-star luminescence, 30 min;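 active means over 50% inhibition of intestinal alkaline phosphatase at 20 µM in the single-dose screen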
#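 Assay system: bovine IAP enzyme; medium: DEA buffer 100 mM, pH 9.8, with MgCl2 1.0 mM, ZnCl2 0.02 mM; doses: 20 µM single dose; incubation: enzyme reaction for 30 min at room temperature; detection: CDP-star luminescence signal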
# mIAP act = mouse IAP activation; muIAP, CDP-Star luminescence, 30 min; active compounds read high; 1 = vehicle-only enzyme signal, 0 = enzyme-free wells; activation factor at 10 µM; 330,000 tested, 0.24% active;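 active means activation factor of at least 2 at 20 µM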
#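 Assay system: mouse IAP enzyme; Reagent: CDP-Star chemiluminescent phosphatase substrate; Compound: DMSO-dissolved test compounds; Incubation: 30 min, room temperature; Technique: luminescence from enzymatic CDP-Star hydrolysis; Controls: DMSO-only wells and no-enzyme negative control.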
# hIAP act conf = human IAP activation confirmation. shares compounds with hIAP act. purified IAP, CDP-Star luminescence, 30 min; active compounds read low. activation (%Activity, negative = activation), % at 8.3 µM. 880 tested, 10% active. AID 434926;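 active means at least twofold enzyme activation in any of six single-dose repeats, which the averaged readout prints as negative percent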
# * = called active by the depositor; nt = no result given.
SMILES,hIAP act,bIAP activator,mIAP block,hIAP inh,bIAP inhibitor,mIAP act,hIAP act conf
O=C(CN1CCC(NC(=O)c2ccccc2Cl)CC1)NCc1ccco1,1.15,0.9,-4.4,-15.2,9.1,1.04,nt
O=C(Nc1cccc(-c2cccc(F)c2)c1)C1CCN(C2CCOCC2)CC1,2.85*,nt,-94.0,-185.2,nt,1.94,1.7
O=C(c1ccc(Cl)cc1)N(Cc1cccs1)C1CCS(=O)(=O)C1 (centres undefined),1.01,1,-1.4,-1.5,1.3,1.01,nt
O=C(CNC(=S)NC(=O)c1cccs1)c1ccccc1,0.903,1,19.9,9.7,-4.3,0.801,nt
CC(C)(Oc1ccc(-c2ccco2)cc1)C(=O)O,0.978,1,8.2,2.2,0.6,0.918,nt
O=C(CNS(=O)(=O)c1ccccc1)NNC(=O)C(Cl)Cl,2.23*,1.3,25.4,-123.2,-33.7,0.746,-6.0
COc1ccccc1NC(=S)NCCSc1ccc(Cl)cc1,0.928,1,-58.6,7.2,0.6,1.59,nt
CCN(CC(=O)Nc1c(F)cccc1F)C(=O)C1Cc2ccccc2CN1S(=O)(=O)CC (centres undefined),1.04,nt,4.2,-4.3,nt,0.958,nt
COc1ccc(NC(=O)c2cc(-c3ccc(C)cc3O)n[nH]2)c(OC)c1,2.06*,nt,1.9,-106.0,nt,0.981,-37.1
Cc1ccc(CC(=O)NC2CCCc3ccccc32)cc1C (centres undefined),0.839,nt,2.2,16.1,nt,0.978,nt
Cc1cc(C)cc(CC(Cc2nc3ccccc3[nH]2)c2nc3ccccc3[nH]2)c1 (centres undefined),2.12*,5.2*,-38.1,-111.7,-422.4,1.38,-322.6*
Nc1nc(-c2ccco2)cs1,0.847,0.7,31.4,15.3,29.6,0.686,nt
Cc1cccc(N2CCN(C(=O)C3CCC(=O)N(Cc4ccccc4F)C3)CC2)c1C (centres undefined),1.05,nt,-3.4,-5.0,nt,1.03,nt
CCOc1ccccc1CN1CCC(n2nccc2NC(=O)CCCc2ccccc2)CC1,3.25*,nt,-44.0,-225.4,nt,1.44,-23.6
COc1ccc(NC(=O)C2C3C=CC4(O3)C2C(=O)N(CCN2CCCCC2C)C4C(=O)NC2CCCCC2)cc1 (centres undefined),1.07,nt,-8.9,-7.3,nt,1.09,nt
O=C1c2ccccc2C(=O)c2c(O)c(O)cc(O)c21,0.808,nt,21.5,19.2,nt,0.785,nt
Cn1nccc1C(=O)N1CCN(c2ccccc2F)CC1,0.535,nt,-2.5,46.5*,nt,1.02,5.7
CCC(C)N1CC(=O)N2C(c3ccc(OC)cc3OC)c3[nH]c4ccccc4c3C[C@H]2C1=O (some centres undefined),1.01,nt,4.1,-0.9,nt,0.959,nt
CC(C)(C)OC(=O)N1CCN(C(=O)c2[nH]cnc2C(=O)Nc2nccs2)CC1,2.22*,nt,1.1,-121.8,nt,0.989,-27.6
C/C(=N\NC(=O)C1CC1)c1ccccc1Br,0.649,nt,-2.1,35.1*,nt,1.02,-30.1
C=CCOC(=O)C1=C[C@@H](c2csc3ccccc23)[C@H](CCCO)[C@@H](OCC)O1,0.946,nt,5.2,5.4,nt,0.948,nt
O=C1/C(=C/c2ccc(O)c([N+](=O)[O-])c2)SC(=S)N1Cc1ccccc1,1.02,0.6,26.5,-2.2,41.7,0.735,nt
Cc1ccc(C)c(NC(=S)NCc2ccccc2)c1,0.921,nt,1.0,7.9,nt,0.99,nt
CN1C(=O)C(=O)/C(=C(/O)c2ccc(Br)cc2)C1c1ccc(Cl)cc1 (centres undefined),0.593,nt,7.3,40.7*,nt,0.927,5.4
COc1ccc(NC(=O)NCCCCc2ccccc2)cc1OC,1.35,nt,-42.0,-35.1,nt,1.42,nt
SMILES,hIAP act,bIAP activator,mIAP block,hIAP inh,bIAP inhibitor,mIAP act,hIAP act conf
COC(=O)N=Nc1c(O)[nH]c2ccc(Br)cc12,0.563,nt,9.2,43.7*,nt,0.908,-36.9
O=C(CSc1nc2nn(-c3ccccc3)c(=O)c-2c2n1CCCCC2)NCCc1ccccc1,1.06,1,10.4,-5.7,3.5,0.896,nt
O=C1/C(=C/c2ccc(O)cc2)SC(=S)N1CC1CCCO1 (centres undefined),0.62,nt,30.9,38.0*,nt,0.691,12.5
O=c1ccc2c(-c3ccccc3)c3ccc(O)cc3oc-2c1,0.857,nt,18.9,14.3,nt,0.811,nt
Nc1ccc(-c2c3ccc(=O)cc-3oc3cc(O)ccc23)cc1C(=O)O,0.643,nt,26.3,35.7*,nt,0.737,64.5
Cc1ccn2cc(-c3ccc(O)c(O)c3)nc2c1,0.603,nt,39.7,39.7*,nt,0.603,-69.2
Cc1nc(SCC(=O)Nc2ccc(OCc3ccccc3)cc2)n[nH]1,1.39,1,6.6,-38.8,-3.2,0.934,nt
O=C(Nc1ccccc1)Nc1ccc(Br)cc1F,0.834,0.9,-81.0,16.6,13.5,1.81,nt
Cn1cc(C(=O)NS(=O)(=O)Nc2ccc(Br)cc2)c2ccccc21,0.62,nt,1.3,38.0*,nt,0.987,-6.7
Cc1cc(C)cc(OCC(=O)NNC(=O)c2cc(C)[nH]n2)c1,2.07*,1.2,-5.5,-106.9,-20.6,1.05,-94.6*
Cc1cc(C)n2nc(CC(=O)NNC(=O)COc3cccc(C)c3C)nc2n1,2.06*,nt,9.5,-105.6,nt,0.905,-25.9
O=C(NC1CCCC1)c1ccc2c(c1)N(Cc1ccc(F)cc1)CCS2,0.614,nt,-14.0,38.6*,nt,1.14,-67.1
CC(CN1CCC(n2nccc2NC(=O)CCCc2ccccc2)CC1)c1ccccc1 (centres undefined),2.04*,nt,-78.9,-103.9,nt,1.79,-90.9
c1ccc(-c2nccc(-c3ccco3)n2)nc1,1.13,1,-0.4,-12.8,-0.1,1,nt
CC(C)=CCc1c(O)ccc2c1OC(c1ccc(O)c(O)c1)CC2=O (centres undefined),0.319,0.8,32.1,68.1*,20.1,0.679,25.8
Cc1cccc(NC(=O)c2cc(-c3cc(C)ccc3O)n[nH]2)c1,2.04*,nt,-16.1,-103.9,nt,1.16,7.3
COC(=O)c1ccc(N/C(C)=C/C(=O)c2ccc(C)o2)cc1,0.644,1,11.5,35.6*,2.2,0.885,-3.0
c1ccc(-c2cc3c(ccc4nonc43)nn2)cc1,1.19,1,-4.1,-18.9,4.4,1.04,nt
COc1cc(CN2CCc3ccc(NC(=O)CCc4ccccc4OC)cc3C2)ccc1O,0.64,nt,-19.5,36.0*,nt,1.2,-24.5
CC(C)(C)c1ccc(C(=O)Nc2ccc(CN3CCS(=O)(=O)CC3)cc2)cc1,0.614,nt,3.7,38.6*,nt,0.963,-53.6
Cc1nn(C)c(C)c1CNC(=O)Nc1cccc(Cl)c1,1.11,1,-23.4,-10.9,-4.1,1.23,nt
Nc1nc(NCCCN2CCOCC2)nc(Nc2cccc(F)c2)c1[N+](=O)[O-],0.639,nt,11.9,36.1*,nt,0.881,-18.1
CCN(CC)S(=O)(=O)c1ccc(C(=O)Nc2cccc(C)c2)cc1,1.15,0.9,-13.6,-14.6,11.2,1.14,nt
